The record followed here is PubChem BioAssay.

The source made the active and inactive calls.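 Rule for the calls, unless noted: active = compounds giving at least 50% inhibition in the cell-based MKP-3 phosphatase rescue imaging test; inactive = the rest.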

A short description of test [1]: inhibitors of TNFa-induced NFkB p65 translocation, primary screen, imaging, HUVEC, MLSMR starter and 10KST1 sets (AID 438;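 active = inhibition above 20% together with a positive visual image hit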;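 note: compound added about 3h40 before a 20 min TNFalpha stimulation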;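 for inhibition: signal is the nuclear over cytoplasmic p65 intensity ratio per well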). To be noted: HUVEC TNFa-induced p65 nuclear translocation; cell count: measured here: nuclei count (cytotoxicity indicator), at 2.08 µM; inhibition: at 2 µM, stronger effect = higher value, 0% TNFa-plus-vehicle, 100% no-TNFa wells.
Test [2] in a line: inhibitors of E-selectin induction by TNFa, primary screen, imaging, HUVEC, immunofluorescence, MLSMR starter and 10KST1 sets (AID 487;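 active = visually confirmed hit in the image check and inhibition above 20%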;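 for inhibition: signal is fraction of cell area covered by stained E-selectin grains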;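 for nuclei count: 100% = median nuclei count of all wells on the same plate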). To be noted: HUVEC TNFalpha-induced E-selectin immunofluorescence imaging, at 2 µM; inhibition: stronger effect = higher value; nuclei count: measured here: cell number, toxicity.
Test [3] can be described thus: DUSP6 inhibitors restoring Erk phosphorylation by chemical complementation, primary imaging in DUSP6-transfected HeLa (AID 609).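 For inhibition: phospho-Erk level distribution per well compared with pooled transfected vehicle control wells.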 To be noted: HeLa MKP-3 transfected, phospho-Erk imaging KS statistic, at 10 µM, cells stimulated with TPA for 15 min.
Test [4] has as its target Dual specificity protein phosphatase 6 (Homo sapiens) (UniProt Q16828). The description is as above. The note with it: HeLa MKP-3 transfected, phospho-Erk imaging KS statistic; at 10 µM; stronger effect = higher value; cells stimulated with TPA for 15 min.
Test [5] has as its target Voltage-gated potassium channel subunit beta-2 (Rattus norvegicus) (UniProt P62483). In words: KvBeta enzyme negative modulators, primary screen, biochemical, NADPH fluorescence (AID 622;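 active = fluorescence slope higher than the sample average by over 3 SD, cut at about -0.22 in these data, passing the limit was not always enough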;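 note: slope of raw intensity against log time taken from 70 to 1610 s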). The note with it: recombinant KvBeta, 4-cyanobenzaldehyde reduction, at 10 µM, stronger effect = higher value.
Test [6] has the same target. Put plainly: KvBeta positive modulators, primary screen, biochemical, NADPH fluorescence (AID 623;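 active = NADPH fluorescence slope more negative than the mean of all samples by about 3 SD, 99.7% confidence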;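 note: fluorescence intensity change per second fitted from 20 to 320 s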). To be noted: Recombinant KvBeta, NADPH fluorescence decrease slope, 10 min; at 10 µM; stronger effect = lower value.
The target in test [7] is Alpha-2C adrenergic receptor (Homo sapiens) (UniProt P18825). In words: modulators of alpha2C/GIRK thallium flux, primary screen, cell-based, HEK293 alpha2C/GIRK1/2 (AID 624;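 active = fluorescence slope after compound addition differing from the mean of all screened samples at 99.7% confidence, in either direction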;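 note: slope of fluorescence ratio to pre-addition baseline per second over 15 to 24 s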). To be noted: thallium flux BTC fluorescence, at 10 µM, actives lie on both sides.
Chain of Alpha-2C adrenergic receptor (Homo sapiens) (P18825 whole entry, looked up): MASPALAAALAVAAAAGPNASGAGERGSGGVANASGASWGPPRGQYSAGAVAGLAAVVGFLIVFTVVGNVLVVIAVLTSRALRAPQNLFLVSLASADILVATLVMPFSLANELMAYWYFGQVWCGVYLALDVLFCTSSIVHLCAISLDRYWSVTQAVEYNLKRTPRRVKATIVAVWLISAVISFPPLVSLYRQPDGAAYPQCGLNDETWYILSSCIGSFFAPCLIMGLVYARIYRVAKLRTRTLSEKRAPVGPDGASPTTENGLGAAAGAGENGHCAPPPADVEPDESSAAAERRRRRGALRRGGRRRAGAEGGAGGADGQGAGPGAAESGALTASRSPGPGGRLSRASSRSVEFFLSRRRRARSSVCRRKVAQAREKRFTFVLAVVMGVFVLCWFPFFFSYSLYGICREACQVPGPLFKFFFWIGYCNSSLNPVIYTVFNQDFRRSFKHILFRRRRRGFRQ
A short description of test [8]: inhibitors of larval lipid processing in zebrafish, primary screen, whole organism, PED6 fluorescence, gall bladder and intestine (AID 686;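 active = a full or partial loss of lipid-probe fluorescence in the fish gall bladder, intestine or both, judged by eye; inactive = no fluorescence loss, or compound toxic to the fish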;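 note: larvae 5 to 7 days old with five fish per well; signal comes from phospholipase A2 cleavage of quenched PED6 carried via bile; overnight exposure to compound and PED6 before scoring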). To be noted: Zebrafish larvae PED6 lipid processing, fluorescence scoring; screened at 20 µM (by protocol). An outline of the steps:
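Doses: 20 µM single dose. Test system: live zebrafish larvae aged 5-7 days, whole organism. Quantity: five larvae per well. Measured by: By-eye fluorescence microscopy. Reagent: ingested quenched lipid PED6 at 100 nM. Read-out: visual per-well fluorescence inhibition score. Times: overnight exposure of larvae to compound plus PED6.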

Test [9] can be described thus: inhibitors of Chlamydomonas gravitaxis, primary screen, whole organism, Chlamydomonas reinhardtii, WT vs cilia-less mutant, absorbance, 96-well (AID 463189;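 active = inhibition at or above 50% relative to wild type and mutant plate controls; inactive = inhibition below 50%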;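 note: 0% = wild type cc124 cells in DMSO and 100% = ciliumless bld1 mutant cells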). The note with it: OD600 absorbance, 2 days, at 10 µM, stronger effect = higher value.
Where [10] appears, read: measured here: cell density z-score.
Setting [11] is: measured here: nuclear c-Myc green intensity z-score.
[12] abbreviates: measured here: nuclear pErk red intensity z-score, stronger effect = higher value.

Chain of Voltage-gated potassium channel subunit beta-2 (Rattus norvegicus) (P62483 whole entry, looked up): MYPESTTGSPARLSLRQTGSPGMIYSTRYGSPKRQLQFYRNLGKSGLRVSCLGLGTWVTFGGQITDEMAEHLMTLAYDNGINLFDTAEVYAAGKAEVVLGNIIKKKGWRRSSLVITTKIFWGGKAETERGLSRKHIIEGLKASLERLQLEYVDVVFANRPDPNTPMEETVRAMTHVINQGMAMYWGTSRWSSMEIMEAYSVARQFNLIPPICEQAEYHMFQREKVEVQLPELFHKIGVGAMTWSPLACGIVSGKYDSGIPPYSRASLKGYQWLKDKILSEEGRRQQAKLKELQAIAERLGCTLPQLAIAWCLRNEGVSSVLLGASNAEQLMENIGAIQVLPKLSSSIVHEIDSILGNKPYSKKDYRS
Chain of Dual specificity protein phosphatase 6 (Homo sapiens) (Q16828 whole entry, looked up): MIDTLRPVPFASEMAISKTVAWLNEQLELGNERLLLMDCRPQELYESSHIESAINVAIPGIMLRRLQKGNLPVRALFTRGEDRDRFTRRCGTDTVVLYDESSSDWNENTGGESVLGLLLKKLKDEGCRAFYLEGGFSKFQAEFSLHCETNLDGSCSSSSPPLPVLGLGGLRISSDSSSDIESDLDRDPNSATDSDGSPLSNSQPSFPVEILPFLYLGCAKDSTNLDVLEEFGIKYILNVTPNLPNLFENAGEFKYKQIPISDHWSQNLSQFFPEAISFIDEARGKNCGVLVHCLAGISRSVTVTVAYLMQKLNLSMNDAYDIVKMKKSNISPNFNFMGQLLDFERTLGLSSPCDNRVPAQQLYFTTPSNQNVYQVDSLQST

As to `COc1ccccc1N(O)C1CC(=O)N(c2ccc(F)cc2)C1=O` (stereo unspecified), in test [1], the cell count was determined as 304. Further, the inhibition (commonly the change of the read-out against control, counted positive when it falls) in test [1] is -7.6% (inactive); in test [2], -18.5% (inactive); in test [4] it was 13.4% (inactive); in [9], -1.02% (inactive). This molecule came in with a nuclei count in [2] of 92%. The z-score in test [3] (setting [10]) was -1.81; in test [3] (setting [11]), 1.54; in test [3] (setting [12]), 0.452. Further, the fluorescence slope in test [5] is -0.46 (inactive). Further, the NADPH fluorescence slope in test [6] is -0.000168 (inactive). For the same molecule, the slope in test [7] was 0.00806 (inactive). In addition, the molecule was called inactive in [8].
With `CC(=O)Nc1cc2c(cc1Br)OCCO2`, the cell count in test [1] was 524. In addition, the inhibition in test [1] was -18.7% (inactive); in test [2] it was -80.8% (inactive); in [4], 16.1% (inactive); in test [9] it was 33.1% (inactive). In test [2], this molecule had a nuclei count of 169%. Besides, the z-score in [3] (setting [10]) is -0.0183; in [3] (setting [11]), 1.62; in [3] (setting [12]) it was -0.826. The fluorescence slope in test [5] is -0.519 (inactive). Also, in test [6], the NADPH fluorescence slope is -3.4e-05 (inactive). The slope in test [7] is 0.00516 (inactive). In addition, the molecule was classed as inactive in test [8].
Consider `COc1ccc(-c2nn3c(COc4ccccc4)nnc3s2)cc1OC`, for which the cell count in test [1] came to 597. For the same molecule, the inhibition in test [1] was -0.7% (inactive); in [2], 33.6% (inactive); in [4], -0.674% (inactive); in test [9] it was -1.36% (inactive). Besides, in [2], the nuclei count is 96.3%. Further, the z-score in test [3] (setting [10]) was 1.18; in [3] (setting [11]), -0.256; in test [3] (setting [12]) it was -1. In addition, in test [5], the fluorescence slope was -0.395 (inactive). Besides, the NADPH fluorescence slope in test [6] was -6e-05 (inactive). Also, the slope in test [7] is 0.00544 (inactive). Moreover, in [8], the molecule was classed as inactive.
In the case of `CCOC(=O)C1=C(C)N=C2SC(C)C(=O)N2C1c1ccc(OC(C)=O)c(OC)c1` (stereo unspecified), in test [1], the cell count is 364. Besides, the inhibition was -4% (inactive) in test [1], -11.8% (inactive) in test [2], -4.59% (inactive) in [4] and 21.6% (inactive) in test [9]. The nuclei count in test [2] came to 184%. Further, the values for the z-score in test [3] (setting [10]), in [3] (setting [11]) and in test [3] (setting [12]) were 0.885, -1.84 and 1.33, respectively. The fluorescence slope in test [5] was -0.413 (inactive). In addition, the NADPH fluorescence slope in test [6] is -0.000136 (inactive). Besides, the slope in test [7] is 0.00549 (inactive). In addition, the molecule was called inactive in test [8].
With `COC(=O)c1ccccc1NC=C1C(=O)OC2(CCCCC2)OC1=O`, the cell count in test [1] turned out to be 343. In addition, the inhibition in test [1] is -9% (inactive); in test [2], 27.4% (inactive); in test [4], 1.42% (inactive); in test [9] it was 46.5% (inactive). Further, the nuclei count in test [2] was 86.4%. Besides, the z-score was -1.26 in [3] (setting [10]), -1.2 in test [3] (setting [11]) and -0.313 in test [3] (setting [12]). Also, the fluorescence slope in [5] is -0.443 (inactive). Moreover, the NADPH fluorescence slope in test [6] is -1.9e-05 (inactive). In addition, the slope in [7] is 0.00691 (inactive). For the same molecule, the result in test [8] was inactive.
Take `CSc1sc(C(=O)O)c2c1C(=O)CCC2`: the cell count in [1] stood at 562. Further, the inhibition is -4.6% (inactive) in [1], -163% (inactive) in test [2], 5.65% (inactive) in [4] and -9.07% (inactive) in test [9]. For the same molecule, in test [2], the nuclei count is 186%. The z-score in test [3] (setting [10]) was -0.487; in test [3] (setting [11]), 1.05; in test [3] (setting [12]), 0.511. In addition, in test [5], the fluorescence slope is -0.486 (inactive). Moreover, the NADPH fluorescence slope in test [6] was -0.000199 (inactive). In [7], the slope is 0.00495 (inactive). Further, the molecule was called inactive in test [8].
On to `CCCCOc1ccc(CN(C)c2ncnc(N)n2)cc1`, for which the cell count in test [1] is 657. Further, the inhibition in [1] is -1.7% (inactive); in test [2], -51.5% (inactive); in [4] it was 5.57% (inactive); in test [9] it was 29.8% (inactive). In test [2], the nuclei count was found to be 180%. The z-score in [3] (setting [10]) was -0.491; in test [3] (setting [11]), 0.207; in [3] (setting [12]) it was -0.506. Moreover, in test [5], the fluorescence slope was -0.503 (inactive). For the same molecule, the NADPH fluorescence slope in test [6] was -0.00011 (inactive). The slope in [7] was 0.00652 (inactive). The outcome in test [8] was inactive.
